# In ChEMBL document CHEMBL4831507, “Development of FABP4/5 inhibitors with potential therapeutic effect on type 2 Diabetes Mellitus” (Eur J Med Chem, 2021):
# Calls of active or inactive are those of the source. No cut-off for these calls is given here.
# Target: T1, Fatty acid-binding protein, adipocyte (Homo sapiens, UniProt P15090)
# Assay: Displacement of 1,8-ANS from FABP4 (unknown origin) incubated for 3 mins by fluorescence based analysis
# Conditions: not given
# Procedure, shortened: (§1)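 1,8-ANS displacement using purified recombinant FABP3, FABP4 or FABP5. Compound incubated with protein and 1,8-ANS in phosphate buffer for 3 min at room temperature. Fluorescence read at ex 370/em 470 nm. IC50 by nonlinear regression, mean ± SD of three independent experiments.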
# Target sequence in this assay (P15090 whole entry): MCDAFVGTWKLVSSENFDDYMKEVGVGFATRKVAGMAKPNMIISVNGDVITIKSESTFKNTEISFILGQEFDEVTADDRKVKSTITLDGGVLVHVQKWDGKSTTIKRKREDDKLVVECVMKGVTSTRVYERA
row,IC50 [µM],Structure (SMILES)
1,7.84,O=C(O)c1cc(NS(=O)(=O)c2ccc(-c3ccc(F)c(Cl)c3)c3ccccc23)ccc1F
2,6.34,Cc1c(Cl)cccc1OCc1[nH]c2nc(-c3ccccc3)nn2c(=O)c1C
3,14.3,CCc1ccccc1-c1cc(S(=O)(=O)Nc2ccc(F)c(CC(=O)O)c2)c2ccccc2c1OC

# Further lines, the compound ahead of its results:
row,Structure (SMILES),IC50 [µM]
1,O=C(O)c1cc(NS(=O)(=O)c2ccc(-c3ccccc3OC(F)(F)F)c3ccccc23)ccc1F,12.5
2,CC(C)c1ccccc1-c1ccc(S(=O)(=O)Nc2ccc(F)c(C(=O)O)c2)c2ccccc12,11.9
3,O=C(O)c1cc(NS(=O)(=O)c2ccc(-c3ccc(O)cc3)c3ccccc23)ccc1F,8.24
4,COc1c(-c2ccc(F)cc2F)cc(S(=O)(=O)Nc2ccc(F)c(CC(=O)O)c2)c2ccccc12,3.14

# Species on record: Homo sapiens
# Assay: Selectivity ratio of IC50 for FABP3 (unknown origin) to IC50 for FABP4 (unknown origin)
# Conditions: not given
# Procedure, shortened: as §1
row,Ratio IC50,Structure (SMILES)
1,13.1,O=C(O)c1cc(NS(=O)(=O)c2ccc(-c3ccc(F)c(Cl)c3)c3ccccc23)ccc1F
2,0.31,Cc1c(Cl)cccc1OCc1[nH]c2nc(-c3ccccc3)nn2c(=O)c1C

# Species on record: Homo sapiens
# Assay: Selectivity ratio of IC50 for FABP3 (unknown origin) to IC50 for FABP5 (unknown origin)
# Conditions: not given
# Procedure, shortened: as §1
row,Ratio IC50,Structure (SMILES)
1,16.3,O=C(O)c1cc(NS(=O)(=O)c2ccc(-c3ccc(F)c(Cl)c3)c3ccccc23)ccc1F
2,0.08,Cc1c(Cl)cccc1OCc1[nH]c2nc(-c3ccccc3)nn2c(=O)c1C

# Target: Fatty acid-binding protein, heart (Homo sapiens, UniProt P05413)
# Sequence (P05413 whole entry): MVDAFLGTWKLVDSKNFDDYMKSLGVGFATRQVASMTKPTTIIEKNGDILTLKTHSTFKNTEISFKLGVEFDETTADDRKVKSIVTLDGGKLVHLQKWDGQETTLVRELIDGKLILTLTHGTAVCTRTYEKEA
# Assay: Displacement of 1,8-ANS from FABP3 (unknown origin) incubated for 3 mins by fluorescence based analysis
# Conditions: not given
# Procedure, shortened: as §1
row,IC50 [µM],Structure (SMILES)
1,103,O=C(O)c1cc(NS(=O)(=O)c2ccc(-c3ccc(F)c(Cl)c3)c3ccccc23)ccc1F
2,1.95,Cc1c(Cl)cccc1OCc1[nH]c2nc(-c3ccccc3)nn2c(=O)c1C

# Test system: 3T3-L1
# Assay: Cytotoxicity against mouse 3T3-L1 cells assessed as reduction in cell viability at 100 uM incubated for 24 hrs by CCK8 assay
# Type: cell-based
# Conditions: 3t3-l1, 24 h
row,Structure (SMILES),Activity
1,COc1c(-c2ccccc2C(C)C)cc(S(=O)(=O)Nc2ccc(F)c(CC(=O)O)c2)c2ccccc12,Non-Toxic
2,O=C(O)c1cc(NS(=O)(=O)c2ccc(-c3ccc(F)c(Cl)c3)c3ccccc23)ccc1F,Non-Toxic

# Target: T1, Fatty acid-binding protein, adipocyte
# Assay: Displacement of 1,8-ANS from FABP4 (unknown origin) at 25 uM incubated for 3 mins by fluorescence based analysis relative to control
# Conditions: not given
# Procedure, shortened: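 Single-concentration percent inhibition in the 1,8-ANS displacement assay with FABP4. Compound incubated with protein and probe in phosphate buffer for 3 min at room temperature; fluorescence read at ex 370/em 470 nm.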
# Target sequence in this assay (P15090 2-132 limits assumed): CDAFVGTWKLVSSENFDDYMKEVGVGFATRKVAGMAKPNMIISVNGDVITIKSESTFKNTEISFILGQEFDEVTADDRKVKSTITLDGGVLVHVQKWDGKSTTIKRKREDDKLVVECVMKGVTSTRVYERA
row,inhibition [%],Structure (SMILES)
1,61,Cc1noc(C)c1-c1ccc(S(=O)(=O)Nc2ccc(F)c(C(=O)O)c2)c2ccccc12
2,52,COc1c(-c2cc(Cl)ccc2Cl)cc(S(=O)(=O)Nc2ccc(F)c(CC(=O)O)c2)c2ccccc12
3,78,O=C(O)c1cc(NS(=O)(=O)c2ccc(-c3ccc(F)c(Cl)c3)c3ccccc23)ccc1F
4,97,Cc1c(Cl)cccc1OCc1[nH]c2nc(-c3ccccc3)nn2c(=O)c1C
5,63,CCc1ccccc1-c1cc(S(=O)(=O)Nc2ccc(F)c(CC(=O)O)c2)c2ccccc2c1OC

# Continued, compound first:
row,Structure (SMILES),inhibition [%]
1,O=C(O)c1cc(NS(=O)(=O)c2ccc(-c3ccc(C(F)(F)F)cc3)c3ccccc23)ccc1F,40
2,COc1c(-c2ccccc2C(C)C)cc(S(=O)(=O)Nc2ccc(F)c(CC(=O)O)c2)c2ccccc12,50
3,O=C(O)c1cc(NS(=O)(=O)c2ccc(-c3ccncc3)c3ccccc23)ccc1F,52
4,O=C(O)c1cc(NS(=O)(=O)c2ccc(-c3ccccc3OC(F)(F)F)c3ccccc23)ccc1F,74
5,CC(C)c1ccccc1-c1ccc(S(=O)(=O)Nc2ccc(F)c(C(=O)O)c2)c2ccccc12,74
6,O=C(O)c1cc(NS(=O)(=O)c2ccc(-c3ccc(O)cc3)c3ccccc23)ccc1F,73
7,COc1c(-c2ccccc2C(F)(F)F)cc(S(=O)(=O)Nc2ccc(F)c(CC(=O)O)c2)c2ccccc12,56
8,COc1c(-c2ccc(F)cc2F)cc(S(=O)(=O)Nc2ccc(F)c(CC(=O)O)c2)c2ccccc12,96

# Test system: 3T3-L1
# Assay: Anti-lipolytic activity in mouse 3T3-L1 cells assessed as inhibition of forskolin-stimulated glycerol release at 80 uM preincubated for 24 hrs followed by forskolin stimulation for 1 hr
# Type: functional, cell-based
# Conditions: time 25.0 hrs
row,Structure (SMILES),Activity
1,COc1c(-c2ccccc2C(C)C)cc(S(=O)(=O)Nc2ccc(F)c(CC(=O)O)c2)c2ccccc12,Active

# Test system: not listed separately
# Assay: Metabolic stability in mouse liver microsomes assessed as half life at 0.1 uM preincubated for 10 mins followed by NADPH addition and measured for 60 mins by LC-MS/MS analysis
# Type: ADME, Microsome
# Conditions: time 70 min
# Procedure, shortened: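 Mouse liver microsomes 0.33 mg/mL in 0.1 M Tris pH 7.4 with 5 mM MgCl₂, 0.01% DMSO and 0.005% BSA. Compound final […]. Preincubated 10 min at 37 °C; reaction started with 1 mM NADPH. Samples at 0, 7, 17, 30 and 60 min quenched with cold methanol, then analysed by LC-MS/MS.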
row,half-life at 0.1 µM [min],Structure (SMILES)
1,15.1,COc1c(-c2ccccc2C(C)C)cc(S(=O)(=O)Nc2ccc(F)c(CC(=O)O)c2)c2ccccc12
2,23.5,O=C(O)c1cc(NS(=O)(=O)c2ccc(OCCC3CCCCC3)c3ccccc23)ccc1F

# Target: Fatty acid-binding protein 5 (Homo sapiens, UniProt Q01469)
# Sequence (Q01469 whole entry): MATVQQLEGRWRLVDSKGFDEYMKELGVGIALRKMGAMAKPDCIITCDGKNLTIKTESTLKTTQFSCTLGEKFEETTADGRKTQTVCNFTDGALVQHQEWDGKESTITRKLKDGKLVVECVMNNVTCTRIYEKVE
# Assay: Displacement of 1,8-ANS from FABP5 (unknown origin) incubated for 3 mins by fluorescence based analysis
# Conditions: not given
row,IC50 [µM],Structure (SMILES)
1,6.33,O=C(O)c1cc(NS(=O)(=O)c2ccc(-c3ccc(F)c(Cl)c3)c3ccccc23)ccc1F
2,3.2,CCc1ccccc1-c1cc(S(=O)(=O)Nc2ccc(F)c(CC(=O)O)c2)c2ccccc2c1OC

# The next lines start with the compound.
row,Structure (SMILES),IC50 [µM]
1,COc1c(-c2ccccc2C(C)C)cc(S(=O)(=O)Nc2ccc(F)c(CC(=O)O)c2)c2ccccc12,2.9
2,O=C(O)c1cc(NS(=O)(=O)c2ccc(-c3ccccc3OC(F)(F)F)c3ccccc23)ccc1F,8.2
3,CC(C)c1ccccc1-c1ccc(S(=O)(=O)Nc2ccc(F)c(C(=O)O)c2)c2ccccc12,16.8
4,COc1c(-c2ccccc2C(F)(F)F)cc(S(=O)(=O)Nc2ccc(F)c(CC(=O)O)c2)c2ccccc12,7.72
